Data published in ChEMBL document CHEMBL4765230, “Discovery of Orally Efficacious Phosphoinositide 3-Kinase δ Inhibitors with Improved Metabolic Stability” (J Med Chem, 2016).

system: not listed separately; assay: Volume of distribution at steady state in dog at 1 mg/kg, iv; format: ADME, organism-based, Canis lupus familiaris; conditions: in vivo, read-out: Vdss
Method in brief: (§1)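 Rats and dog received 1 mg/kg intravenously, formulated in 12% w/v Captisol in water. Volume of distribution was taken at steady state from the iv plasma profile. Three animals per dosing route.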

Compound | Vd [L/kg]
CC[C@H](Nc1nc(N)nc(N)c1C#N)c1nc2c(F)ccc(Cl)c2c(=O)n1-c1cccnc1 | 0.3
C[C@H](Nc1nc(N)nc(N)c1C#N)c1nc2c(F)ccc(Cl)c2c(=O)n1-c1cncc(F)c1 | 0.96

system: not listed separately; assay: Chemical stability of the compound at pH 2 phosphate buffer assessed as time required for 50% hydrolytic degradation at 100 ug/ml and 40 degreeC by UPLC-UV analysis; format: physicochemical; conditions: dose 100 µg/ml, read-out: Time (converted)
Method in brief: (§2)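 Compound diluted from acetonitrile or DMSO stock to 100 μg/mL final in 50 mM phosphate buffer, pH 2 (or pH 7), ionic strength 0.15 M NaCl, 40 °C in autosampler. Timed injections analysed by reverse-phase UPLC-UV (220 nm); pseudo-first-order kobs from ln c vs time; t50 and t90 calculated.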

Compound | half-life at 100 ug/ml [h]
C[C@H](Nc1nc(N)nc(N)c1C#N)c1nc2c(Cl)ccc(Cl)c2c(=O)n1-c1cccnc1 | 15
CC[C@H](Nc1nc(N)nc(N)c1C#N)c1nc2c(F)ccc(Cl)c2c(=O)n1-c1cccnc1 | 19
C[C@H](Nc1nc(N)nc(N)c1C#N)c1nc2c(F)ccc(Cl)c2c(=O)n1-c1cncc(F)c1 | 20

target: PI3-kinase p110-delta/p85-alpha (Homo sapiens, UniProt O00329); assay: Inhibition of human full length PI3K p110delta/p85alpha using […] as substrate measured after 30 mins by TR-FRET assay; format: protein-complex assay; conditions: not given
Sequence (P27986 whole entry, one chain of several): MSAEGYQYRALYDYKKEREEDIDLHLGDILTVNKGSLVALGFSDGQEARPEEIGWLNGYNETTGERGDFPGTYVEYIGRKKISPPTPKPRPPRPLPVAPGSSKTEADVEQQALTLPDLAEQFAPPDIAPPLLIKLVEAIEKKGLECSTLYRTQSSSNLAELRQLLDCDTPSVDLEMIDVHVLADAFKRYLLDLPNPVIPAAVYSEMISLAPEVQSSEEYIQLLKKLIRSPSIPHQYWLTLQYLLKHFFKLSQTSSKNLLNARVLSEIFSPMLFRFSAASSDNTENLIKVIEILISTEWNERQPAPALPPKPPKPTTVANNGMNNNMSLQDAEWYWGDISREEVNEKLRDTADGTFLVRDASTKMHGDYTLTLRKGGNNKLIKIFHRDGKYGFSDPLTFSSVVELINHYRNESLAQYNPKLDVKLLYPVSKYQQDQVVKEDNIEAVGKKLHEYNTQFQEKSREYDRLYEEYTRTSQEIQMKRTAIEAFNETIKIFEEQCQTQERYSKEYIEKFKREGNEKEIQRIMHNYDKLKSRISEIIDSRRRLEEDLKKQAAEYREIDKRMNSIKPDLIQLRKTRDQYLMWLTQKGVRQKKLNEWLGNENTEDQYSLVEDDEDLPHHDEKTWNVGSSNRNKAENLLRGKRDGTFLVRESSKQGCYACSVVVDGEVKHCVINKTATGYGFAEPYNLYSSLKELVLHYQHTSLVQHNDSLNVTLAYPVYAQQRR

Compound | IC50 [nM]
Cc1c(F)cncc1-n1c([C@H](C)Nc2nc(N)nc(N)c2C#N)nc2cccc(Cl)c2c1=O (stereo in doubt; 28) | 40
C[C@H](Nc1nc(N)nc(N)c1C#N)c1nc2cccc(Cl)c2c(=O)n1-c1cncc(C(F)(F)F)c1 | 17
C[C@H](Nc1nc(N)nc(N)c1C#N)c1nc2cccc(Cl)c2c(=O)n1-c1cncc(C#N)c1 | 13
CC[C@H](Nc1nc(N)nc(N)c1C#N)c1nc2c(F)ccc(Cl)c2c(=O)n1-c1cccnc1 | 2

system: not listed separately; assay: Oral bioavailability in rat at 5 mg/kg; format: ADME, organism-based; conditions: in vivo

Compound | bioavailability [%]
CC[C@H](Nc1nc(N)nc(N)c1C#N)c1nc2c(F)ccc(Cl)c2c(=O)n1-c1cccnc1 | 37
C[C@H](Nc1nc(N)nc(N)c1C#N)c1nc2c(F)ccc(Cl)c2c(=O)n1-c1cncc(F)c1 | 46

system: not listed separately; assay: Chemical stability of the compound at pH 2 phosphate buffer assessed as time required for 90% hydrolytic degradation at 100 ug/ml and 40 degreeC by UPLC-UV analysis; format: physicochemical; conditions: in the assay text read “10% hydrolytic degradation” for “90% hydrolytic degradation”, dose 100 µg/ml; method in brief: as §2

Compound | Time [h]
C[C@H](Nc1nc(N)nc(N)c1C#N)c1nc2c(Cl)ccc(Cl)c2c(=O)n1-c1cccnc1 | 2.3
CC[C@H](Nc1nc(N)nc(N)c1C#N)c1nc2c(F)ccc(Cl)c2c(=O)n1-c1cccnc1 | 2.8
C[C@H](Nc1nc(N)nc(N)c1C#N)c1nc2c(F)ccc(Cl)c2c(=O)n1-c1cncc(F)c1 | 2.9

system: not listed separately; assay: Volume of distribution at steady state in rat at 1 mg/kg, iv; format: ADME, organism-based; conditions: in vivo, read-out: Vdss; method in brief: as §1

Compound | Vd [L/kg]
CC[C@H](Nc1nc(N)nc(N)c1C#N)c1nc2c(F)ccc(Cl)c2c(=O)n1-c1cccnc1 | 0.54
C[C@H](Nc1nc(N)nc(N)c1C#N)c1nc2c(F)ccc(Cl)c2c(=O)n1-c1cncc(F)c1 | 1.4

target: T1, Phosphatidylinositol 4,5-bisphosphate 3-kinase catalytic subunit delta isoform (Homo sapiens, UniProt O00329); assay: Inhibition of PI3Kdelta in human whole blood assessed as reduction in anti-FCepsilonR1 mAb-stimulated basophil activation preincubated for 60 mins followed by anti-FCepsilonR1 mAb stimulation and measured after 25 mins by flow cytometry analysis; format: tissue-based; conditions: not given
T1 sequence (O00329 whole entry): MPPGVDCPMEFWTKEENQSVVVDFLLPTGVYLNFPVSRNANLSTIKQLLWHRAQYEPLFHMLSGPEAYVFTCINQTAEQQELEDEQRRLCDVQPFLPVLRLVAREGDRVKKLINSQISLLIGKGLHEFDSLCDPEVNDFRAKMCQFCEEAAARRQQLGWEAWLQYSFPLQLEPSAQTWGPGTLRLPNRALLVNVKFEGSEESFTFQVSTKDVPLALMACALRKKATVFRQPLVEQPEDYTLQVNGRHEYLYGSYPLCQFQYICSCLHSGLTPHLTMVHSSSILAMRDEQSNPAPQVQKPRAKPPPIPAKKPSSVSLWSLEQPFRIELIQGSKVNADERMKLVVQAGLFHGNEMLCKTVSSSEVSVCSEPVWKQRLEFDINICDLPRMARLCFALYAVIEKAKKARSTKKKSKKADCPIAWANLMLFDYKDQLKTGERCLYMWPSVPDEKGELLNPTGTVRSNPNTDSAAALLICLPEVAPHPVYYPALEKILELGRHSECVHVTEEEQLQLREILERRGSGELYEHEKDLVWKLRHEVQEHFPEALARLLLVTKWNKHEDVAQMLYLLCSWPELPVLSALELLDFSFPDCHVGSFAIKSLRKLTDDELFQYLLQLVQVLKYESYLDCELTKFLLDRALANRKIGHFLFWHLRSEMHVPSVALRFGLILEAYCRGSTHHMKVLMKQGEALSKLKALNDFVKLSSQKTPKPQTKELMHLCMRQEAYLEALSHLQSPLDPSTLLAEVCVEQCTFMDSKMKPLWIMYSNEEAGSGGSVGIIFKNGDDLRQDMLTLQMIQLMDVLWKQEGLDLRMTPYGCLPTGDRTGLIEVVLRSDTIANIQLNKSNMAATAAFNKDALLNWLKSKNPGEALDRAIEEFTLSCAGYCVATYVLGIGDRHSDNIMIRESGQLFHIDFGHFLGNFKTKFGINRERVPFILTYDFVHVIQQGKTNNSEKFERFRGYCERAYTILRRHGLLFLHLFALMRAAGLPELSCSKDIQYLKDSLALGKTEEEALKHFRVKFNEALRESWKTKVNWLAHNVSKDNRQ

Compound | EC50 [nM]
C[C@H](Nc1nc(N)nc(N)c1C#N)c1nc2c(Cl)ccc(Cl)c2c(=O)n1-c1cccnc1 | 0.9
C[C@H](Nc1nc(N)nc(N)c1C#N)c1nc2cccc(Cl)c2c(=O)n1-c1cncc(C(F)(F)F)c1 | 21
C[C@H](Nc1nc(N)nc(N)c1C#N)c1nc2cccc(Cl)c2c(=O)n1-c1cncc(C#N)c1 | 4
COc1cncc(-n2c([C@H](C)Nc3nc(N)nc(N)c3C#N)nc3cccc(Cl)c3c2=O)c1 | 3
C[C@H](Nc1nc(N)nc(N)c1C#N)c1nc2cccc(Cl)c2c(=O)n1-c1cncc(Cl)c1 | 4
CC[C@H](Nc1nc(N)nc(N)c1C#N)c1nc2c(F)ccc(Cl)c2c(=O)n1-c1cccnc1 | 2
C[C@H](Nc1nc(N)nc(N)c1C#N)c1nc2cccc(Cl)c2c(=O)n1-c1cncc(C2CC2)c1 | 7
C[C@H](Nc1nc(N)nc(N)c1C#N)c1nc2c(F)ccc(Cl)c2c(=O)n1-c1cncc(F)c1 | 0.5
C[C@H](Nc1nc(N)nc(N)c1C#N)c1nc2c(F)ccc(F)c2c(=O)n1-c1cccnc1 | 11
C[C@H](Nc1nc(N)nc(N)c1C#N)c1nc2c(Cl)cccc2c(=O)n1-c1cccnc1 | 5

system: not listed separately; assay: Clearance in dog at 1 mg/kg, iv; format: ADME, organism-based, Canis lupus familiaris; conditions: in vivo

Compound | clearance [mL/min/kg]
CC[C@H](Nc1nc(N)nc(N)c1C#N)c1nc2c(F)ccc(Cl)c2c(=O)n1-c1cccnc1 | 2.17
C[C@H](Nc1nc(N)nc(N)c1C#N)c1nc2c(F)ccc(Cl)c2c(=O)n1-c1cncc(F)c1 | 5.17

target: Phosphatidylinositol 4,5-bisphosphate 3-kinase catalytic subunit gamma isoform (Homo sapiens, UniProt P48736); assay: Inhibition of human full length PI3K p110gamma using […] as substrate measured after 30 mins by TR-FRET assay; conditions: not given
Sequence (P48736 whole entry, canonical isoform): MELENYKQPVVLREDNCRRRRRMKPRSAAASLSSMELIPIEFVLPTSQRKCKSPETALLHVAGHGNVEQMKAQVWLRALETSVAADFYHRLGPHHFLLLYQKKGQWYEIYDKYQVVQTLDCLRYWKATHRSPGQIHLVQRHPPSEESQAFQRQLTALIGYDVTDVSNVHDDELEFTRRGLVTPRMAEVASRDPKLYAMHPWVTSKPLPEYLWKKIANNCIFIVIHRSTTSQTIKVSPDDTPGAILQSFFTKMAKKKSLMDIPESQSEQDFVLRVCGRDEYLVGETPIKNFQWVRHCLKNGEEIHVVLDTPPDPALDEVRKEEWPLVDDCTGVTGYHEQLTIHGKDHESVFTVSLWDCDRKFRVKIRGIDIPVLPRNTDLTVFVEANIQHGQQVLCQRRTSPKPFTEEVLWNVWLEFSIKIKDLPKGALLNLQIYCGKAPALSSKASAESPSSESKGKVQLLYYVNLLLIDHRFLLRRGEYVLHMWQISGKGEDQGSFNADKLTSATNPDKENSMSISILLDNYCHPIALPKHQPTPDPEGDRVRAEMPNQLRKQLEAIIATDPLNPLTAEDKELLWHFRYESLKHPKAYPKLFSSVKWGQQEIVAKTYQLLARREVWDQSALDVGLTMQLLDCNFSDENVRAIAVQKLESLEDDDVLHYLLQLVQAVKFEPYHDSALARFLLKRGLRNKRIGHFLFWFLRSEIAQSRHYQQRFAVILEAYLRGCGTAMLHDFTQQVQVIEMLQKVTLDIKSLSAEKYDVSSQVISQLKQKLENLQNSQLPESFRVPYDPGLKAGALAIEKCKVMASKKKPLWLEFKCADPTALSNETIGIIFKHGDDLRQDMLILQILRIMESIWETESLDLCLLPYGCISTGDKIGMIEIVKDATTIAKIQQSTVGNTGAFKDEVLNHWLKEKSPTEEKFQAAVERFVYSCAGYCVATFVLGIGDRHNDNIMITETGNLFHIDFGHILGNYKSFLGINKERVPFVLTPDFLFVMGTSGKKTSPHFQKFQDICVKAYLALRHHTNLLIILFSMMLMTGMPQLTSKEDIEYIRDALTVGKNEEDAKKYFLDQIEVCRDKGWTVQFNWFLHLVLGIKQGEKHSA

Compound | IC50 [nM]
C[C@H](Nc1nc(N)nc(N)c1C#N)c1nc2c(Cl)ccc(Cl)c2c(=O)n1-c1cccnc1 | 330
Cc1c(F)cncc1-n1c([C@H](C)Nc2nc(N)nc(N)c2C#N)nc2cccc(Cl)c2c1=O (stereo in doubt; 28) | 6900
C[C@H](Nc1nc(N)nc(N)c1C#N)c1nc2cccc(Cl)c2c(=O)n1-c1cncc(C(F)(F)F)c1 | 1300
C[C@H](Nc1nc(N)nc(N)c1C#N)c1nc2cccc(Cl)c2c(=O)n1-c1cncc(C#N)c1 | 700
COc1cncc(-n2c([C@H](C)Nc3nc(N)nc(N)c3C#N)nc3cccc(Cl)c3c2=O)c1 | 830
C[C@H](Nc1nc(N)nc(N)c1C#N)c1nc2cccc(Cl)c2c(=O)n1-c1cncc(Cl)c1 | 1200
CC[C@H](Nc1nc(N)nc(N)c1C#N)c1nc2c(F)ccc(Cl)c2c(=O)n1-c1cccnc1 | 520
C[C@H](Nc1nc(N)nc(N)c1C#N)c1nc2cccc(Cl)c2c(=O)n1-c1cncc(C2CC2)c1 | 2300
C[C@H](Nc1nc(N)nc(N)c1C#N)c1nc2c(F)ccc(Cl)c2c(=O)n1-c1cncc(F)c1 | 120
C[C@H](Nc1nc(N)nc(N)c1C#N)c1nc2c(F)ccc(F)c2c(=O)n1-c1cccnc1 | 940
Cc1ccncc1-n1c([C@H](C)Nc2nc(N)nc(N)c2C#N)nc2cccc(Cl)c2c1=O (stereo in doubt; 26) | 1300
C[C@H](Nc1nc(N)nc(N)c1C#N)c1nc2c(Cl)cccc2c(=O)n1-c1cccnc1 | 1100
Cc1ncccc1-n1c([C@H](C)Nc2nc(N)nc(N)c2C#N)nc2cccc(Cl)c2c1=O (stereo in doubt; 24) | 650

target: PI3K p110 beta/p85 alpha (Homo sapiens, UniProt P42338); assay: Inhibition of recombinant human full-length N-terminal His-tagged PI3K p110beta/p85alpha using […] as substrate measured after 30 mins by TR-FRET assay; format: protein-complex assay; conditions: not given
Sequence (P27986 whole entry): as the sequence (P27986 whole entry, one chain of several) above
Sequence (P42338 whole entry): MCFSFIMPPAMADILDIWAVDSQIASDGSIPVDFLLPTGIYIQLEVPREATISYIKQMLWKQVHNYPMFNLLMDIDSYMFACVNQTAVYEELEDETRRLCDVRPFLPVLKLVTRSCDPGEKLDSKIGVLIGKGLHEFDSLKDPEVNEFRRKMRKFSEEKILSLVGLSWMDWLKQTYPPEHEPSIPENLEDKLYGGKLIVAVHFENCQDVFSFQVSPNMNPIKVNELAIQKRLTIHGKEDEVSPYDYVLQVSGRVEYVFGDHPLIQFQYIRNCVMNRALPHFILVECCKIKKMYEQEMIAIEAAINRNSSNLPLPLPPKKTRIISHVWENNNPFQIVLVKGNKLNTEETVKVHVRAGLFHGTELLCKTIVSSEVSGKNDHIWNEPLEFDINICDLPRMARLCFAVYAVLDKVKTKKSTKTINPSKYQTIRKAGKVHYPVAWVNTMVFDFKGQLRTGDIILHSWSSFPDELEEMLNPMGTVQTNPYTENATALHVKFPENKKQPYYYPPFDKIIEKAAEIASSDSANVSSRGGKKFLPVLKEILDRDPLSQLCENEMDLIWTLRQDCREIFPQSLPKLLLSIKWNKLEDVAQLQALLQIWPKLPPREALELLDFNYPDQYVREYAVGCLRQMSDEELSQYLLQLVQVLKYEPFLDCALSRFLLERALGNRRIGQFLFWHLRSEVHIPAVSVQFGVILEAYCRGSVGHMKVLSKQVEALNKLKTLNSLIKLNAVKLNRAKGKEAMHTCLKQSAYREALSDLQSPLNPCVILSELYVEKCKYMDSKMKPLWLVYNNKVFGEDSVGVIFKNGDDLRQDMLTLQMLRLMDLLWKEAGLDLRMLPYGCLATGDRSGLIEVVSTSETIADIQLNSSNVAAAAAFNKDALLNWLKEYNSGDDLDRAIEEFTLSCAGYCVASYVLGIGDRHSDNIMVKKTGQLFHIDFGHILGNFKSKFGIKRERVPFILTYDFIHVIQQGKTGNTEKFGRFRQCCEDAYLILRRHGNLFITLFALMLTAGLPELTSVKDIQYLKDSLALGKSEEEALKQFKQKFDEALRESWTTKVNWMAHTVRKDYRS

Compound | IC50 [nM]
C[C@H](Nc1nc(N)nc(N)c1C#N)c1nc2c(Cl)ccc(Cl)c2c(=O)n1-c1cccnc1 | 76
Cc1c(F)cncc1-n1c([C@H](C)Nc2nc(N)nc(N)c2C#N)nc2cccc(Cl)c2c1=O (stereo in doubt; 28) | 1750
C[C@H](Nc1nc(N)nc(N)c1C#N)c1nc2cccc(Cl)c2c(=O)n1-c1cncc(C(F)(F)F)c1 | 4800
C[C@H](Nc1nc(N)nc(N)c1C#N)c1nc2cccc(Cl)c2c(=O)n1-c1cncc(C#N)c1 | 3100
COc1cncc(-n2c([C@H](C)Nc3nc(N)nc(N)c3C#N)nc3cccc(Cl)c3c2=O)c1 | 3000
C[C@H](Nc1nc(N)nc(N)c1C#N)c1nc2cccc(Cl)c2c(=O)n1-c1cncc(Cl)c1 | 1200
CC[C@H](Nc1nc(N)nc(N)c1C#N)c1nc2c(F)ccc(Cl)c2c(=O)n1-c1cccnc1 | 310
C[C@H](Nc1nc(N)nc(N)c1C#N)c1nc2cccc(Cl)c2c(=O)n1-c1cncc(C2CC2)c1 | 2600
C[C@H](Nc1nc(N)nc(N)c1C#N)c1nc2c(F)ccc(Cl)c2c(=O)n1-c1cncc(F)c1 | 440
C[C@H](Nc1nc(N)nc(N)c1C#N)c1nc2c(F)ccc(F)c2c(=O)n1-c1cccnc1 | 770
Cc1ccncc1-n1c([C@H](C)Nc2nc(N)nc(N)c2C#N)nc2cccc(Cl)c2c1=O (stereo in doubt; 26) | 370
C[C@H](Nc1nc(N)nc(N)c1C#N)c1nc2c(Cl)cccc2c(=O)n1-c1cccnc1 | 390
Cc1ncccc1-n1c([C@H](C)Nc2nc(N)nc(N)c2C#N)nc2cccc(Cl)c2c1=O (stereo in doubt; 24) | 440

target: PI3-kinase p110-alpha/p85-alpha (Homo sapiens, UniProt P42336); assay: Inhibition of human full length PI3K p110alpha/p85alpha using […] as substrate measured after 30 mins by TR-FRET assay; format: protein-complex assay; conditions: not given
Sequence (P27986 whole entry): as the sequence (P27986 whole entry, one chain of several) above
Sequence (P42336 whole entry): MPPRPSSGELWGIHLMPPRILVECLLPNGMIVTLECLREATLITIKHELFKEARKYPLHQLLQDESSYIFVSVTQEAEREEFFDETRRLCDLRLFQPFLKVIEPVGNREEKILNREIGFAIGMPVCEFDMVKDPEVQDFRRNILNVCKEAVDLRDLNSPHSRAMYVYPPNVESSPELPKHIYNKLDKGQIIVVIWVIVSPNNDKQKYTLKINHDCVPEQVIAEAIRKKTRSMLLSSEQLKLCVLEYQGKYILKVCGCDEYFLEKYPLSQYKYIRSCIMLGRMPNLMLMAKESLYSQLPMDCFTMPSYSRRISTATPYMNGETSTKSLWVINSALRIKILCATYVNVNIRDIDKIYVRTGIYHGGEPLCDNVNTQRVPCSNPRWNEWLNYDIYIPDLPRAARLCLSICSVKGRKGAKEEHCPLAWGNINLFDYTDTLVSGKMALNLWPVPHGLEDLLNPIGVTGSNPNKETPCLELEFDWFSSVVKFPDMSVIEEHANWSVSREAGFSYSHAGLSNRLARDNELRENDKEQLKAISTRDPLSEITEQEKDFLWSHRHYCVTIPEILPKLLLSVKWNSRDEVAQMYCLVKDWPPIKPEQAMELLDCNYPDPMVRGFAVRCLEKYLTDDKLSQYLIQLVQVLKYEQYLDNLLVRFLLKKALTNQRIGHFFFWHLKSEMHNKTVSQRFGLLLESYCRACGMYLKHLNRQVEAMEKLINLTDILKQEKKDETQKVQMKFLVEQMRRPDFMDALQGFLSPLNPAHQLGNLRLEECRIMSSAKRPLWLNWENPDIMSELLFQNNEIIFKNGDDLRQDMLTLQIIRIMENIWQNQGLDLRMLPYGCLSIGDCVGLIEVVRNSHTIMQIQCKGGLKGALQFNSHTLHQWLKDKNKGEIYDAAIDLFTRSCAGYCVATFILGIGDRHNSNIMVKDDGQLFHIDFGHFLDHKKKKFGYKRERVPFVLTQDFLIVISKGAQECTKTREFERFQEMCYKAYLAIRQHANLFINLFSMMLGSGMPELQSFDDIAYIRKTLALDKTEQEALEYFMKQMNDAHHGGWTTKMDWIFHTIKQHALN

Compound | IC50 [nM]
C[C@H](Nc1nc(N)nc(N)c1C#N)c1nc2c(Cl)ccc(Cl)c2c(=O)n1-c1cccnc1 | 1300
Cc1c(F)cncc1-n1c([C@H](C)Nc2nc(N)nc(N)c2C#N)nc2cccc(Cl)c2c1=O (stereo in doubt; 28) | 10000
C[C@H](Nc1nc(N)nc(N)c1C#N)c1nc2cccc(Cl)c2c(=O)n1-c1cncc(C(F)(F)F)c1 | 10000
C[C@H](Nc1nc(N)nc(N)c1C#N)c1nc2cccc(Cl)c2c(=O)n1-c1cncc(C#N)c1 | 8700
COc1cncc(-n2c([C@H](C)Nc3nc(N)nc(N)c3C#N)nc3cccc(Cl)c3c2=O)c1 | 10000
C[C@H](Nc1nc(N)nc(N)c1C#N)c1nc2cccc(Cl)c2c(=O)n1-c1cncc(Cl)c1 | 8300
CC[C@H](Nc1nc(N)nc(N)c1C#N)c1nc2c(F)ccc(Cl)c2c(=O)n1-c1cccnc1 | 1500
C[C@H](Nc1nc(N)nc(N)c1C#N)c1nc2cccc(Cl)c2c(=O)n1-c1cncc(C2CC2)c1 | 10000
C[C@H](Nc1nc(N)nc(N)c1C#N)c1nc2c(F)ccc(Cl)c2c(=O)n1-c1cncc(F)c1 | 3100
C[C@H](Nc1nc(N)nc(N)c1C#N)c1nc2c(F)ccc(F)c2c(=O)n1-c1cccnc1 | 4020
Cc1ccncc1-n1c([C@H](C)Nc2nc(N)nc(N)c2C#N)nc2cccc(Cl)c2c1=O (stereo in doubt; 26) | 9700
C[C@H](Nc1nc(N)nc(N)c1C#N)c1nc2c(Cl)cccc2c(=O)n1-c1cccnc1 | 3100
Cc1ncccc1-n1c([C@H](C)Nc2nc(N)nc(N)c2C#N)nc2cccc(Cl)c2c1=O (stereo in doubt; 24) | 6800

system: not listed separately; assay: Clearance in rat at 1 mg/kg, iv; format: ADME, organism-based; conditions: in vivo

Compound | clearance [mL/min/kg]
CC[C@H](Nc1nc(N)nc(N)c1C#N)c1nc2c(F)ccc(Cl)c2c(=O)n1-c1cccnc1 | 5
C[C@H](Nc1nc(N)nc(N)c1C#N)c1nc2c(F)ccc(Cl)c2c(=O)n1-c1cncc(F)c1 | 17.7
